Measurements reported in publication PMC11847389 (BMC Chemistry, 2025).

Key:
[1] = cited from earlier work
mutant BTK C481S = details: cited from earlier work
[2] = in vitro, independent of concentration; ref package insert of JAYPIRCA; cited from earlier work
[3] = test system: patients with covalent BTKi-pretreated CLL; details: cited from earlier work
[4] = test system: CYP3A4, UGT1A8 and UGT1A9; details: ref package insert of JAYPIRCA; cited from earlier work
[5] = ref package insert of JAYPIRCA, cited from earlier work
CLL/SLL patients = details: 323 patients; cited from earlier work
[6] = Pharmacokinetic study of pirtobrutinib in rats; type: in vivo, Sprague–Dawley rats
How it was run: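 Six male Sprague–Dawley rats (8 weeks, 230 g ± 10 g), fasted 12 h, got a single intragastric 10 mg·kg-1 suspension in 0.5% CMC-Na. Ophthalmic-vein blood (200 µL, EDTA-K2) was drawn pre-dose and at 0.25–48 h; plasma was frozen at -80 °C. Plasma underwent cold-methanol protein precipitation with IS, then C18 UHPLC-MS/MS (0.5–500 ng/mL calibration). Parameters came from non-compartmental analysis.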

[7] = Stability of pirtobrutinib in rat plasma under different storage conditions; type: in vitro ADME; details: for Stability RE %: n = 6
How it was run: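 Blank rat plasma was spiked 1:10 with working solution to make QCs of 1, 25 and 400 ng/mL, six replicates each. These were held at room temperature 4 h, in the autosampler at 4 °C 24 h, through three freeze-thaw cycles, or at -80 °C 30 days. Samples then underwent cold-methanol protein precipitation with IS and UHPLC-MS/MS; RSD% and RE% were reported.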

mutant BTK C481T = details: cited from earlier work
mutant BTK C481R = details: cited from earlier work
[8] = male, Sprague-Dawley, rat, plasma, po, 10 mg/kg

With COc1ccc(F)cc1C(=O)NCc1ccc(-c2nn([C@@H](C)C(F)(F)F)c(N)c2C(N)=O)cc1 [Pirtobrutinib] as the molecule, how does the permeability in vitro [1] read?
The permeability in vitro was “high”.

And the “inhibition of autophosphorylation of Y223” value (from here on “inhibition”) (mutant BTK C481S)?
Its value is “can inhibit”.

What about the human protein binding [2] of the same molecule?
The human protein binding was 96%.

What about the “ORR versus venetoclax monotherapy” value [3] of the same molecule?
The value was “significantly higher”.

What about the metabolism in vitro [4] of the same molecule?
Its metabolism in vitro is “primarily metabolized by CYP3A4 and direct glucuronidation by UGT1A8 and UGT1A9”.

And the mean apparent clearance ([5]; (37.2%) printed as spread)?
Its mean apparent clearance is 2.05 L/h.

What about the “median time to reach peak plasma concentration (tmax)” value ([5]; range 0.833 to 4.15 h) of the same molecule?
The value was “approximately 2 h”.

And the effective half-life [5]?
The effective half-life was “approximately 19 h”.

What about the absolute bioavailability ([5]; single oral 200 mg dose, range 75.9–90.9%) of the same molecule?
The absolute bioavailability was 85.5%.

And the dose-limiting toxicities (CLL/SLL patients)?
Its dose-limiting toxicities is “no dose-limiting toxicities”.

What about the “patients discontinuing medication due to treatment-related AEs” value (CLL/SLL patients) of the same molecule?
The value was 1%.

And the “plasma concentration at last sampling timepoint” value ([6]; 48 h after intragastric 10 mg·kg−1, LLOQ 0.5 ng/ml)?
The value was “below the LLOQ”.

And the concentration at 0.25 h ([6]; male, Sprague-Dawley, rat, plasma, oral, 10 mg·kg−1)?
The concentration at 0.25 h was 140 ng/mL.

And the AUC(0-inf) [6, 8]?
The AUC(0-inf) was 2350 ± 582 ng·h/mL.

What about the AUC(0-t) [6, 8] of the same molecule?
The AUC(0-t) was 2340 ± 578 ng·h/mL.

And the Cmax [6, 8]?
The Cmax was 344 ± 56.6 ng/mL.

And the MRT inf [6, 8]?
Its MRT inf is 5.15 ± 0.94 h.

And the MRT last [6, 8]?
Its MRT last is 5.05 ± 0.923 h.

What about the Tmax [6, 8] of the same molecule?
The Tmax was 1.08 ± 0.736 h.

What about the half-life [6, 8] of the same molecule?
Its half-life is 2.95 ± 0.121 h.

What about the “Stability RE %” value ([7]; 1.0 ng/mL, autosampler 4 ℃, 24 h after preparation) of the same molecule?
Its value is -6.9%.

What about the “Stability RE %” value ([7]; 25 ng/mL, autosampler 4 ℃, 24 h after preparation) of the same molecule?
The value was -9.4%.

And the “Stability RE %” value ([7]; 400 ng/mL, autosampler 4 ℃, 24 h after preparation)?
The value was -11.7%.

And the “Stability RE% value, three QC samples” value ([7]; all four storage conditions, absolute (±) value)?
Its value is less than 11.7%.

And the “Stability RE %” value ([7]; rat plasma, 1.0 ng/mL, -80 ℃, 30 days)?
The value was -1.8%.

What about the “Stability RE %” value ([7]; rat plasma, 1.0 ng/mL, room temperature, 4 h) of the same molecule?
The value was 0%.

And the “Stability RE %” value ([7]; rat plasma, 1.0 ng/mL, three freeze-thaw)?
The value was -3.7%.

What about the “Stability RE %” value ([7]; rat plasma, 25 ng/mL, -80 ℃, 30 days) of the same molecule?
Its value is 9.4%.

What about the “Stability RE %” value ([7]; rat plasma, 25 ng/mL, room temperature, 4 h) of the same molecule?
The value was 1.7%.

What about the “Stability RE %” value ([7]; rat plasma, 400 ng/mL, three freeze-thaw) of the same molecule?
The value was 6.0%.

And the Stability in plasma ([7]; several storage and handling conditions)?
The Stability in plasma was “stable”.

And the “inhibition” value (mutant BTK C481T)?
The value was “can inhibit”.

What about the “inhibition” value (mutant BTK C481R) of the same molecule?
The value was “can inhibit”.
